# Reference: ChEMBL document CHEMBL1159330, “New diarylheptanoids and diarylheptanoid glucosides from the rhizomes of Tacca chantrieri and their cytotoxic activity” (J Nat Prod, 2002)
# Key:
# [1] = system: HL-60; assay: Cytotoxicity against human HL60 cells after 72 hrs by MTT assay; type: functional, cell-based; details: HL-60, 72 h
# Summary of the method: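 HL-60 cells kept in RPMI 1640 with 10% heat-inactivated FBS, penicillin and streptomycin, 5% CO₂, 37 °C. Seeded at 4 × 10⁴ cells/mL, 196 µL per well, pre-incubated 24 h. Sample added in EtOH-H₂O (1:1) to final 0.1-10 µg/mL, solvent-only controls. Exposure 72 h. Triplicate. IC₅₀ = 50% drop in viable cells.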
# [2] = system: HSC-2; assay: Cytotoxicity against human HSC2 cells by MTT assay; type: functional, cell-based
# Summary of the method: (§1)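 HSC-2 grown in DMEM with 10% heat-inactivated FBS. HGF taken from a healthy person's gingival biopsy, explant-cultured, used at passages 5-7. Cells trypsinized, seeded at 6 × 10³ per well, grown 24 h. Washed with PBS, then compound for 24 h. Washed, 0.2 mg/mL MTT in DMEM/10% FBS for 4 h. Lysed in DMSO, A540 measured.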
# [3] = Cytotoxicity against HGF by MTT assay; type: cell-based; details: Homo sapiens; summary of the method: as §1
Structure (SMILES),IC50 [1] [mg/L],IC50 [2] [mg/L],IC50 [3] [mg/L]
COc1cc(CC[C@@H](O)C[C@H](O)CCc2ccc(O)c(O)c2)ccc1O,4.1,–,–
COc1ccc(CC[C@@H](O)C[C@H](O)CCc2ccc(OC)c(OC)c2)cc1OC,4.9,6.6,174
Oc1ccc(CC[C@@H](O)C[C@H](O)CCc2ccc(O)c(O)c2)cc1,2.1,54,162
OC[C@H]1O[C@@H](O[C@H](CCc2ccc(O)cc2)C[C@H](O)CCc2ccc(O)cc2)[C@H](O)[C@@H](O)[C@@H]1O,> 10,157,213
Oc1ccc(CC[C@@H](O)C[C@H](O)CCc2ccc(O)c(O)c2)cc1O,1.8,54,> 250
Oc1ccc(CC[C@@H](O)C[C@H](O)CCc2ccc(O)cc2)cc1 [(+)-HANNOKINOL],> 10,231,177
OC[C@H]1O[C@@H](O[C@H](CCc2ccc(O)c(O)c2)C[C@H](O)CCc2ccc(O)cc2)[C@H](O)[C@@H](O)[C@@H]1O,6.2,158,220
COc1cc(CC[C@@H](O)C[C@@H](CCc2ccc(O)c(OC)c2)O[C@@H]2O[C@H](CO)[C@@H](O)[C@H](O)[C@H]2O)ccc1O,> 10,198,> 250
COc1cc(CC[C@H](C[C@H](O)CCc2ccc(O)cc2)O[C@@H]2O[C@H](CO)[C@@H](O)[C@H](O)[C@H]2O)ccc1O,> 10,160,> 250
COc1ccc(CC[C@@H](O)C[C@H](O)CCc2ccc(OC)cc2)cc1,6.4,23,173
COc1cc(CC[C@@H](O)C[C@H](O)CCc2ccc(O)c(OC)c2)ccc1O,> 10,–,–
COc1cc(CC[C@H](C[C@H](O)CCc2ccc(O)c(O)c2)O[C@@H]2O[C@H](CO)[C@@H](O)[C@H](O)[C@H]2O)ccc1O,4.5,209,> 250
COc1cc([C@@H]2c3cc4c(cc3[C@@H](O[C@@H]3O[C@@H]5CO[C@@H](C)O[C@H]5[C@H](O)[C@H]3O)[C@H]3COC(=O)[C@H]23)OCO4)cc(OC)c1O [ETOPOSIDE],0.2,–,> 200
COc1ccc(CC[C@@H](O)C[C@H](O)CCc2ccc(OC)c(OC)c2)cc1,5.5,3.9,176
OC[C@H]1O[C@@H](O[C@H](CCc2ccc(O)cc2)C[C@H](O)CCc2ccc(O)c(O)c2)[C@H](O)[C@@H](O)[C@@H]1O,5.5,155,> 250
OC[C@H]1O[C@@H](O[C@H](CCc2ccc(O)c(O)c2)C[C@H](O)CCc2ccc(O)c(O)c2)[C@H](O)[C@@H](O)[C@@H]1O,3,92,189
COc1cc(CC[C@@H](O)C[C@H](O)CCc2ccc(O)cc2)ccc1O,> 10,–,–
